# UCH37 DUB inh = inhibitors of human deubiquitinating enzyme UCH37; 330,000 tested, 0.33% active; purified proteasome/UCH37, Ub-AMC cleavage fluorescence; inhibition, % (test concentration not listed); AID 588478;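 active = mean inhibition over replicate wells above about 20%, limit read from the data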;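 note: 0% = compound-free wells with enzyme and 100% = wells lacking proteasome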
#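 system = Proteasome-associated human UCH37 deubiquitinase | amount = 0.15 nM proteasome as dispensed | medium = pH 7.4 Tris-HCl (50 mM) with ovalbumin, ATP-MgCl2, DTT | incubation = 30 min preincubation with enzyme, 25 min cleavage at room temperature | detection = AMC fluorescence 355/460 nm | read-out basis = percent inhibition | controls = no-proteasome and no-compound wells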
# Calb FLC = C. albicans growth modulation with fluconazole; C. albicans CaCi-2 + fluconazole, Alamar Blue growth, 48 h; growth inhibition, % (no concentration beside the values); 300,000 tested, 0.57% active; AID 1979;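 active = growth inhibition above about 58% in most replicates, limit read from the data, passing the limit was not always enough; inconclusive = exactly half the replicates above a set limit; inactive = most replicates below a set limit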;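 note: all wells also contain fluconazole at 8 µg/ml as a sub-toxic cotreatment; 0% = median of DMSO wells and 100% = median of geldanamycin control wells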
# NALP1 yeast inh = NALP1 inhibition. S. cerevisiae NALP1/ASC/caspase-1 growth, X-gal OD620, 72 h. inhibition, % at 10 µM. 280,000 tested, 0.61% active; in the data active = inhibition mostly above about 24%, no sharp cut-off; inactive = mostly below about 32%
# ALR inh = blocks human ALR sulfhydryl oxidase activity | purified ALR, DTT oxidation, H2O2 HRP-luminol luminescence | inhibition, % (concentration not given with the values) | 290,000 tested, 3.8% active | AID 485317;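 active = mean replicate inhibition above about 79%, with every replicate also reaching it, limit read from the data; inconclusive = only one of the two criteria met; inactive = mean below limit and not every replicate reaching it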
# Target sequence (P55789 whole entry, looked up): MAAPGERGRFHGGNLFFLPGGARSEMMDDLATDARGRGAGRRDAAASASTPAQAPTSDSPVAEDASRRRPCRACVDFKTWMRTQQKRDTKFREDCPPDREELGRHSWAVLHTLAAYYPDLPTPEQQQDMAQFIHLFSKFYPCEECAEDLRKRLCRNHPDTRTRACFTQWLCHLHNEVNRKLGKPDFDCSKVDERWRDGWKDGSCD
# ATG4B inhibitor = inhibitors of human ATG4B cysteine protease. inhibition, % at 8.33 µM. ATG4B cleavage of LC3-PLA2, NBD-HPC fluorescence, 1 h. Q9Y4P1. 340,000 tested, 0.51% active; in the data active = inhibition above about 40%
# Target sequence (Q9Y4P1 whole entry, looked up): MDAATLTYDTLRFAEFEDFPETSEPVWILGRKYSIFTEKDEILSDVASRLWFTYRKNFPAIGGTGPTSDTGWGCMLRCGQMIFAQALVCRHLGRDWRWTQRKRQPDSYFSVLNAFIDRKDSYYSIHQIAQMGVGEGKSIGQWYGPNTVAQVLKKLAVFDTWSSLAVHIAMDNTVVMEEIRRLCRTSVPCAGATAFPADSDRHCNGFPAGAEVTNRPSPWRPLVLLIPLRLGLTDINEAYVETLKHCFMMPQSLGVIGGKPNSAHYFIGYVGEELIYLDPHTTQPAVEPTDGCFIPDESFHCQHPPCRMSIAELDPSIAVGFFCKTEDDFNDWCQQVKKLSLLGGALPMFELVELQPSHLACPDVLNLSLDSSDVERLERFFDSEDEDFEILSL
# NALP3 yeast inh = NALP3 inhibition in yeast; 330,000 tested, 0.39% active; Yeast reconstituted NLRP3/ASC/caspase-1, beta-gal luminescence, 24 h; AID 2825; inhibition, % at 10 µM;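 active = inhibition of 50% or more; inactive = inhibition below 50%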;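 note: plate controls were induced DMSO wells for no effect and uninduced yeast grown without galactose for full effect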
# An asterisk follows results filed as active; ? = inconclusive; / = no result shown. Compounds with a hit are over-represented: about 4.8% of the library has one in this group of screens.
SMILES,UCH37 DUB inh,Calb FLC,NALP1 yeast inh,ALR inh,ATG4B inhibitor,NALP3 yeast inh
COC(=O)NN=Cc1cc(Cl)cc(Cl)c1OCc1ccc(F)cc1,2,/,/,/,/,/
Cc1cc(C)c(S(=O)(=O)NCCc2ccncc2)c(C)c1,4,-8,8,-13,4,7
COc1ccc(NC(=O)c2cc3ccc(O)cc3oc2=NO)cc1,5,/,/,/,/,/
COc1ccc(S(=O)(=O)NN=Cc2ccc([N+](=O)[O-])o2)c(OC)c1,1,/,/,/,/,/
COc1ccc(C=NNC(=O)C(O)(c2ccccc2)c2ccccc2)cc1OC,6,/,/,/,/,/
CC(=O)N1CCC(=NNC(=O)c2cccs2)CC1,/,-5,17,77*,6,5
COc1cc(CNCCO)cc(Cl)c1OCc1ccc(Cl)cc1Cl,9,-52,38*,-10,6,19
CC(=NO)C(C)(C)Nc1ccc(Cl)cc1,2,/,/,/,/,/
O=C(NNC(=S)NC(=O)c1cccc([N+](=O)[O-])c1)c1ccc(Br)cc1,5,/,-14,96*,4,15
CCOc1cc(C=NNC(=O)c2c(C)nc3ccccn23)ccc1O,7,/,/,/,/,/
COC(=O)[C@H](Cc1ccccc1)NC(=O)N1CCN(c2ccccc2)CC1,3,17,/,85*,2,10
CC(=NNC(=O)c1cccs1)c1cccc(NC(=O)C2CC2)c1,-4,/,/,/,/,/
CC1=NN(C(=O)CSCc2ccccc2)C(O)(c2ccc(F)cc2)C1 (stereo not given),22*,-9,-9,-3,1,6
COc1cc(C=NNC(=O)Cc2ccccc2)cc([N+](=O)[O-])c1O,22*,/,/,/,/,/
CCOC(=O)C1C(c2ccc(O)c(OC)c2)NC(=O)NC1(O)C(F)(F)F (stereo not given),4,-3,34*,29,-6,6
Brc1c(CSc2nnc(-c3ccco3)o2)nc2ccccn12,-3,-4,3,97*,-3,30
CS/C(=C\[N+](=O)[O-])Nc1ccccc1,5,12,35,80*,8,1
COc1cc(/C=C/C(=O)OCC(=O)N2CCN(C(=O)c3ccco3)CC2)ccc1O,-12,7,37,99*,-10,3
O=C(O)CC1SC(=NN=Cc2ccc(Br)cc2)N(c2ccccc2)C1=O (stereo not given),6,/,/,/,/,/
Cc1noc(NS(=O)(=O)c2ccc(NC(=O)c3oc4ccc(Cl)cc4c3C)cc2)c1C,3,0,2,98*,7,1
CCc1ccc(NC(=O)CSc2nc(=O)n(CCN(C)C)c3c2CCCC3)cc1,4,1,/,99*,4,3
CC(CC(=O)Nc1ccc(Cl)c(Cl)c1)=NNC(=O)C(=O)N1CCCCC1,-2,/,/,/,/,/
COc1cc(/C=N/N=C2/C(=O)Nc3ccccc32)ccc1O,/,11,-25,99*,29,6
CC(=O)/C(=N/Nc1ccccc1)N1CCOCC1,/,-50,35,99*,2,19
CC(=O)N(C)C1=C(N2CCOCC2)C(=O)c2ccccc2C1=O,22*,13,12,-40,7,11
SMILES,UCH37 DUB inh,Calb FLC,NALP1 yeast inh,ALR inh,ATG4B inhibitor,NALP3 yeast inh
CN(C)C(=O)c1ccc(Nc2nnc(-c3ccc(O)cc3)c3ccccc23)cc1,2,-3,2,74,-3,17
Cn1cnc([N+](=O)[O-])c1SCC(O)CN1CCCCC1 (stereo not given),8,-23,1,-2,-1,3
OCc1cn(-c2ccccc2)nc1-c1ccc2c(c1)OCCO2,0,6,9,4,-13,23
CCOC(=O)c1[nH]c2ccccc2c1NC(=S)Nc1cccc(C)c1,5,56,20,98*,-5,12
S=c1[nH]nc(Cc2cccc3ccccc23)n1-c1ccccc1,0,2,1,90*,3,29
COc1cc(-c2csc(C)n2)ccc1O,5,-2,-7,96*,11,7
COc1ccc(-c2csc(NC3=NCCCCC3)n2)cc1,7,16,4,98*,-7,31
CN(C)CCNC(=O)C=NO,1,/,/,/,/,/
Fc1ccccc1CCNc1c2c(nc3ncnn13)CCCC2,2,34,-9,-2,2,11
Nc1nonc1-n1nnc(C(=O)NN=Cc2cccnc2)c1CSc1ccccc1,2,/,/,/,/,/
O=C(NNC(=O)c1cccs1)c1ccco1,-1,-3,-14,1,-5,18
Cc1ccccc1Oc1cc(-n2ncc(Cl)c(Cl)c2=O)ncn1,5,/,31,97*,-3,/
COc1cccc(OCCOc2cccc(C=Nn3cnnc3)c2)c1,5,/,/,/,/,/
CCOC(=O)C1=C(N)n2c(sc(=Cc3ccco3)c2=O)=C(C(=O)OC(C)C)C1c1ccco1 (stereo not given),9,/,/,/,/,/
CCOC(=O)Cc1csc(NC(=O)c2cccs2)n1,7,-3,21,2,18,28
COc1ccc(OC)c(-c2csc(NC(=O)CSc3ccc([N+](=O)[O-])cc3)n2)c1,33*,-23,33,-2,-18,25
COc1ccccc1N1C(=N)S/C(=C\c2ccc(-c3ccccc3C(=O)O)o2)C1=O,8,-4,15,98*,12,19
COC(C/C=C/C(=O)[C@H](C)OCc1ccccc1)OC,/,-12,/,87*,-10,11
COc1ccc(-n2c(-c3ccco3)n[nH]c2=S)cc1,-1,1,-7,95*,0,12
COc1ccc2nc(C)cc(SCC(=O)NN=Cc3ccc(O)cc3O)c2c1,-8,/,/,/,/,/
O=C(CCC(=O)Nc1cccc([N+](=O)[O-])c1)NN=Cc1cccs1,3,/,/,/,/,/
CCOC=Nc1c(C#N)c(CC#N)nn1-c1ccccc1,-1,/,/,/,/,/
Cc1ccc2nc(-c3ccc(O)c(O)c3)cn2c1,/,46,-4,99*,-4,1
CN(CC(=O)N1CCN(c2ccccc2)CC1)S(=O)(=O)c1cnc[nH]1,-1,-22,4,98*,-3,4
O=C(NNC(=S)Nc1ccccc1)c1cccs1,4,-2,2,31,-4,11
C=CCSc1nnc2c(n1)OC(c1cccnc1)Nc1ccccc1-2 (stereo not given),5,4,16,-2,-2,8
O=C(CC1SC(=NS(=O)(=O)c2ccc(F)cc2)N(c2ccccc2)C1=O)Nc1ccccc1 (stereo not given),2,/,/,/,/,/
COc1cc(/C=N/Nc2ccc([N+](=O)[O-])cn2)cc(OC)c1O,/,-8,12,100*,5,22
